The record followed here is ChEMBL document CHEMBL1139690, “Comparison between two classes of selective EP(3) antagonists and their biological activities” (Bioorg Med Chem Lett, 2006).

Data set [1] can be described thus: Bioavailability in Sprague-Dawley rat at 10 mg/kg, po and 5 mg/kg, iv. It is filed as ADME, organism-based. The settings on record: in vivo.
In data set [2] the target is T1, Prostaglandin D2 receptor (Homo sapiens, UniProt Q13258).
T1 sequence (Q13258 whole entry): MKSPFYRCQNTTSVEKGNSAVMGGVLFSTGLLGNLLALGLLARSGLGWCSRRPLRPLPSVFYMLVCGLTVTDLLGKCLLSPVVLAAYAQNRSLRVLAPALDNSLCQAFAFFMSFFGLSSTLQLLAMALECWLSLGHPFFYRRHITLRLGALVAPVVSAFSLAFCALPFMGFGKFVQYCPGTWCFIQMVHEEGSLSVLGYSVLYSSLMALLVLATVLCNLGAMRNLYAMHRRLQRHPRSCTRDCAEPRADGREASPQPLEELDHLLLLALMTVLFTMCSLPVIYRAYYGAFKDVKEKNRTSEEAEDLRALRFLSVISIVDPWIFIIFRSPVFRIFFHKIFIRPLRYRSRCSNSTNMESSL
Briefly: Binding affinity to DP receptor.

Data set [3] deals with T2, Prostaglandin E2 receptor EP1 subtype (Homo sapiens, UniProt P34995).
T2 sequence (P34995 whole entry): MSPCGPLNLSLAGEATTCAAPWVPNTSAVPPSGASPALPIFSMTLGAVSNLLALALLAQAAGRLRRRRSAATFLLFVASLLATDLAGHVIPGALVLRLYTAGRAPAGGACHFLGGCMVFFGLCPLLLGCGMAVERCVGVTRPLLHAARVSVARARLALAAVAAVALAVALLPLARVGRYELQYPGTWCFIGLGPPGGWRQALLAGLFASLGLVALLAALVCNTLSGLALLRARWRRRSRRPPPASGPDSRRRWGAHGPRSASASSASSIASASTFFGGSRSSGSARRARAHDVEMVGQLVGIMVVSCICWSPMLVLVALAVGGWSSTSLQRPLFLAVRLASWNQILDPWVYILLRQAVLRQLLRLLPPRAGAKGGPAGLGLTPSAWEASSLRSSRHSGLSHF
Briefly: Binding affinity to EP1 receptor.

Data set [4] has as its system Rattus norvegicus. Briefly: Antiinflammatory activity against carrageenan-induced paw edema in po dosed rat. It is filed as functional.
Data set [5] can be described thus: Cmax in Sprague-Dawley rat at 10 mg/kg, po and 5 mg/kg, iv after 1 hr. The settings on record: in vivo. It is filed as ADME, organism-based.
Data set [6] has as its system Rattus norvegicus. Briefly: Effect on carrageenan-induced paw hyperalgesia in po dosed rat. It is filed as functional. (In the carrageenan paw model, swelling and tenderness develop within hours.)
In data set [7] the target is Prostaglandin E2 receptor EP4 subtype (Homo sapiens, UniProt P35408). Briefly: Binding affinity to EP4 receptor.
A short description of data set [8]: Half life in Sprague-Dawley rat at 10 mg/kg, po and 5 mg/kg, iv. It is filed as ADME, organism-based. Conditions: in vivo.
Data set [9] concerns the target T3, Prostaglandin E2 receptor EP3 subtype (Homo sapiens, UniProt P43115).
T3 sequence (P43115 whole entry): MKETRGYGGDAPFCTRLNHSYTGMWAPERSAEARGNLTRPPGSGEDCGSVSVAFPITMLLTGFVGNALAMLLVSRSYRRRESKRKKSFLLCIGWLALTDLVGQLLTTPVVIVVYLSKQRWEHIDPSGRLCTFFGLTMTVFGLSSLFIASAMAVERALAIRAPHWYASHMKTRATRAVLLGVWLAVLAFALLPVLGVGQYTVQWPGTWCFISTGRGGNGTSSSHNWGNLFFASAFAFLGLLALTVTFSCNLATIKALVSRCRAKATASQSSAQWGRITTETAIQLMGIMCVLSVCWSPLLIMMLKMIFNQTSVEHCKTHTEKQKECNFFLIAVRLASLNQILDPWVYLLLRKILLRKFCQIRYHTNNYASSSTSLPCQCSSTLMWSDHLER
Briefly: Binding affinity to EP3 receptor.

A short description of data set [10]: Stability in rat hepatocytes after 3 hrs. Conditions: read-out: Stability. It is filed as ADME, cell-based, Hepatocyte. In outline: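 Incubation with rat hepatocytes for 3 h; percentage of parent compound recovered intact.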
The target in a further data set is Prostacyclin receptor (Homo sapiens, UniProt P43119). Briefly: Binding affinity to IP receptor.
For a further data set, the target named is T4, Thromboxane A2 receptor (Homo sapiens, UniProt P21731).
T4 sequence (P21731 whole entry): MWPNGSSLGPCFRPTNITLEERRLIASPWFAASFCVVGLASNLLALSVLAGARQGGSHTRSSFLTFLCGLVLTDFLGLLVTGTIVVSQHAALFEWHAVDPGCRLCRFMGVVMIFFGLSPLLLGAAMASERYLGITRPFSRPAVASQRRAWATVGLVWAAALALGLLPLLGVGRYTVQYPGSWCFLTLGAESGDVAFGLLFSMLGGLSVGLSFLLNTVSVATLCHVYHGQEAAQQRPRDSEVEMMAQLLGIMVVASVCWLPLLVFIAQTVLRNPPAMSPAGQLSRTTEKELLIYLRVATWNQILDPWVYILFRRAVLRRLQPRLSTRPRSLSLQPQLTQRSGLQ
Briefly: Binding affinity to TP receptor.

The target in data set [11] is Prostaglandin E2 receptor EP2 subtype (Homo sapiens, UniProt P43116). Briefly: Binding affinity to EP2 receptor.
Data set [12] can be described thus: Clearance in Sprague-Dawley rat at 10 mg/kg, po and 5 mg/kg, iv. It is filed as ADME, organism-based. Conditions: in vivo.
Data set [13] concerns the target T3, Prostaglandin E2 receptor EP3 subtype. Briefly: Binding affinity to EP3 receptor in presence of HSA.
In data set [14] the test system is Rattus norvegicus. Briefly: Concentration in carrageenan-induced hyperalgesic rat at 10 mg/kg, po, 1 hr postdose. It is filed as functional. In outline: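 Young 100 g rats from the hyperalgesia model given 10 mg/kg po in 0.5% methocel as sodium salts; plasma concentration measured 1 h post-dosing, at the time hyperalgesia was assessed.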
Data set [15] deals with Prostaglandin F2-alpha receptor (Homo sapiens, UniProt P43088). Briefly: Binding affinity to FP receptor.
Data set [16] addresses T5, Prostaglandin E2 receptor EP3 subtype (Homo sapiens) (UniProt P43115).
T5 sequence (whole entry): T3 sequence (P43115 whole entry)
Briefly: Antagonistic activity at EP3 receptor assessed as inhibition of cAMP production in HEK EBNA cells. It is filed as functional, cell-based. Conditions: HEK293-EBNA, filed as antagonist. (cAMP levels reflect the balance of adenylyl cyclase and phosphodiesterase activity.)

Data set [17] can be described thus: Metabolism in human hepatocytes. It is filed as ADME, cell-based, Hepatocyte. The settings on record: read-out: Activity.
Data set [18] concerns Rattus norvegicus. Briefly: Concentration in carrageenan-induced hyperalgesic rat at 5 mg/kg, po, 1 hr postdose. It is filed as functional.
A short description of data set [19]: Cmax in Sprague-Dawley rat at 10 mg/kg, po and 5 mg/kg, iv after 30 mins. The settings on record: in vivo. It is filed as ADME, organism-based.

Prostacyclin receptor, sequence (P43119 whole entry): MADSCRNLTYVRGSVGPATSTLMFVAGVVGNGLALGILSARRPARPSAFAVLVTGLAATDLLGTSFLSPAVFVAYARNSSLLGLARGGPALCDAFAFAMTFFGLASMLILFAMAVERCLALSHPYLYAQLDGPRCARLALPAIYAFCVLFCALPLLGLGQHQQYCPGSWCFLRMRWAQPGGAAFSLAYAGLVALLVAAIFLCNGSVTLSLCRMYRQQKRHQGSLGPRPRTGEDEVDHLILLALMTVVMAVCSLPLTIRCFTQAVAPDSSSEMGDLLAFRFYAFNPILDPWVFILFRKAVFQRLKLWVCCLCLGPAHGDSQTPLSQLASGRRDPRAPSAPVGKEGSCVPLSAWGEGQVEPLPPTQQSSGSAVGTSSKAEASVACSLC
Prostaglandin E2 receptor EP4 subtype, sequence (P35408 whole entry): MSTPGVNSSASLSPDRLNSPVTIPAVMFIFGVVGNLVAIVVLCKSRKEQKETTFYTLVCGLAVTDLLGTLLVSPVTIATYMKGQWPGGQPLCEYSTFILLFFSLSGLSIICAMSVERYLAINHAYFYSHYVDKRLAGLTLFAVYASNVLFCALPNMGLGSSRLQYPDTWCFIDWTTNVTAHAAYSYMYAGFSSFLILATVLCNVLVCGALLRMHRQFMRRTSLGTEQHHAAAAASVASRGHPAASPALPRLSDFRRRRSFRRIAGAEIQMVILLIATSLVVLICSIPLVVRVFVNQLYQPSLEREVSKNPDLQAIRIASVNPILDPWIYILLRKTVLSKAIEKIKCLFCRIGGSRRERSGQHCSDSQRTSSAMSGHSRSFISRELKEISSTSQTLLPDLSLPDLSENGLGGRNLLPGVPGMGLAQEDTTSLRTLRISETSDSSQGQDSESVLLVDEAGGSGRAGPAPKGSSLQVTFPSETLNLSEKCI
Prostaglandin F2-alpha receptor, sequence (P43088 whole entry): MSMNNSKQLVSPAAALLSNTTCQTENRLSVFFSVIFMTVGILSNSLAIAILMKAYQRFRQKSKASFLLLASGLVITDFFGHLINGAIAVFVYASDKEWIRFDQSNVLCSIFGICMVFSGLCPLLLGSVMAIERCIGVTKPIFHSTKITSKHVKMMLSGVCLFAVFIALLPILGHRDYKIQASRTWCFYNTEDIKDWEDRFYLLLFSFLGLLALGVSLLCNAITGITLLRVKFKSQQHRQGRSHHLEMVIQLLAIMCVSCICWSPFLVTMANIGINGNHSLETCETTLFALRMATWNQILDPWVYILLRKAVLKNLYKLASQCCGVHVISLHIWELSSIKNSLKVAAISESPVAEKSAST
Prostaglandin E2 receptor EP2 subtype, sequence (P43116 whole entry): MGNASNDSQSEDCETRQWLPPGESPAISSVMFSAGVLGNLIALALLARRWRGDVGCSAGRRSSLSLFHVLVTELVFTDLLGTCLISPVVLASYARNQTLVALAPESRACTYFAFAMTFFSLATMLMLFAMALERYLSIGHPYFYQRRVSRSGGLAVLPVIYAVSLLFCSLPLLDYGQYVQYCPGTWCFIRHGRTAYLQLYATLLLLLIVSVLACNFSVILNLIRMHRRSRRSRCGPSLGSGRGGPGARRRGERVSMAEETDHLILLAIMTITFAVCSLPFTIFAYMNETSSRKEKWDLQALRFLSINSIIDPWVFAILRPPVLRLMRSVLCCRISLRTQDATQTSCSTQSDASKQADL

For `COc1ccc(Br)cc1S(=O)(=O)NC(=O)/C=C/c1ccccc1Cc1ccc2ccccc2c1`, the bioavailability in data set [1] was 72%. The Ki in data set [2] is greater than 500 nM; in [3], 39000 nM; in data set [7] it was 890 nM (antagonist); in data set [9], 0.6 nM (antagonist); on Prostacyclin receptor, greater than 500 nM; on Thromboxane A2 receptor it was greater than 500 nM. Moreover, the inhibition constant (Ki) is greater than 50000 nM in data set [11], 6.9 nM (antagonist) in [13] and greater than 500 nM in data set [15]. Besides, the ED50 in the data set on Rattus norvegicus [4] and with Rattus norvegicus [6] was 3.3 mg/kg each time. The compound further registered a Cmax in [5] of 50 µM. This compound also had a half-life in data set [8] of 4 h. The remaining at 3 h in data set [10] worked out at 30%. In addition, the clearance in data set [12] was 1 mL/min. Also, the Activity in the data set with Rattus norvegicus [14] came out at 32 µM. For the same compound, the Kb in data set [16] is 0.6 nM. In addition, the metabolised in data set [17] is 36%.
For the compound `O=C(O)/C=C/c1ccccc1Cc1ccc2cc(OCc3ccccc3)ccc2c1`, the bioavailability in data set [1] was 59%. The Ki in data set [2] was 82 nM (antagonist); in [3] it was greater than 100000 nM; in [7], greater than 15000 nM; in data set [9], 3.2 nM (antagonist); at Prostacyclin receptor, greater than 500 nM; at Thromboxane A2 receptor, greater than 500 nM. Also, the Ki in data set [11] is greater than 40000 nM; in [13] it was 46 nM (antagonist); in data set [15] it was greater than 500 nM. Also, the median effective dose (ED50) was greater than 10 mg/kg in the data set with Rattus norvegicus [4] and 4.6 mg/kg with Rattus norvegicus [6]. This compound also came in with an Activity in the data set on Rattus norvegicus [18] of 11 µM. Also, in [8], the half-life is 3 h. The compound further displayed a clearance in data set [12] of 3.1 mL/min. The compound also came in with a Cmax in [19] of 28 µM.
With `O=C(/C=C/c1ccccc1Cc1ccc2ccccc2c1)NS(=O)(=O)c1cccs1`, the bioavailability in [1] is 144%. Besides, the Ki in data set [2] was greater than 500 nM; in [3], 9600 nM (antagonist); in data set [7], 1300 nM (antagonist); at Prostacyclin receptor it was greater than 500 nM; on Thromboxane A2 receptor, greater than 500 nM; in data set [11], 8600 nM (antagonist). Further, the inhibition constant (Ki) in data set [15] was greater than 500 nM. The ED50 in the data set on Rattus norvegicus [4] is 1.2 mg/kg; in the data set with Rattus norvegicus [6], 6.2 mg/kg. The same compound gave a half-life in data set [8] of 3 h. In addition, the remaining at 3 h in data set [10] was 43%. The same compound yielded a clearance in [12] of 12 mL/min. This compound also had an Activity with Rattus norvegicus [14] of 5 µM. In data set [19], this compound registered a Cmax of 21 µM. Further, the metabolised in data set [17] is 45%.
On to `Cc1ccc(OCc2ccccc2)c(C/C=C/c2ccccc2/C=C/C(=O)O)c1`, for which the bioavailability in [1] amounted to 97%. Besides, the Ki in data set [2] is greater than 500 nM; in [3], 19000 nM; in data set [7], 2000 nM (antagonist); in [9], 9 nM (antagonist); on Prostacyclin receptor, greater than 500 nM; at Thromboxane A2 receptor it was greater than 500 nM. The Ki is 860 nM (antagonist) in [11] and greater than 500 nM in data set [15]. Also, the ED50 with Rattus norvegicus [4] came out at 0.9 mg/kg; in the data set on Rattus norvegicus [6] it was 20 mg/kg. Also, the half-life in data set [8] was 2 h. Moreover, the remaining at 3 h in data set [10] was found to be 8%. In data set [12], the clearance amounted to 10 mL/min. The Activity in the data set with Rattus norvegicus [14] is 0.24 µM. Besides, the peak concentration (Cmax) in data set [19] was 22 µM. In data set [16], the Kb is 32 nM.

In general, Ki refers to the dissociation constant of the complex between target and ligand, obtained from inhibition or displacement. Usually ED50 stands for the dose that gives a 50% effect, or the effect in half of the subjects. A high value points to a need for a large dose. As a reminder, the Cmax is the maximum level reached in the sampled fluid or tissue. What is called half-life is the time needed for the level to fall by half in the phase considered. One may read the Kb as the affinity of an antagonist, worked out from how it opposes an agonist.
